Measurements as given in publication PMC6648814 (ACS Omega, 2019).

What was measured:
[1] = target: T1, DfrB1 (Escherichia coli, UniProt P00383); assay: DfrB1 inhibition, spectrophotometric kinetic assay; type: biochemical; conditions: for IC50: DfrB1 IC50, pH 7; for inhibition of DfrB1 (in words): at the highest concentration that could be assayed; for fold change of DfrB1 Ki relative to 1: greater Ki / weaker than 1; for Hill coefficient: DfrB1 inhibition, Hill plot
T1 sequence (P00383 1-78): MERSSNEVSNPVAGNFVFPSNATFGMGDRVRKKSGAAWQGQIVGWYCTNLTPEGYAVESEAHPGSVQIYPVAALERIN

[2] = target: T2, hDfr (Homo sapiens, UniProt P00374); assay: human Dfr inhibition, kinetic assay; type: biochemical; conditions: for inhibition of hDfr (in words): selectivity
T2 sequence (P00374 1-187): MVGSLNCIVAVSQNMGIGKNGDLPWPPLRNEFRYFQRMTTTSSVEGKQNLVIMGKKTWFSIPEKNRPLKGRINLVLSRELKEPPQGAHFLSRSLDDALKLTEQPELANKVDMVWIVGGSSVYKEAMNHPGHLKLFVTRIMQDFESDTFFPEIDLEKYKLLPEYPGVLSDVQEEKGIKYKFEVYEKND
Procedure, shortened: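 His6-tagged human Dfr, purified by nickel affinity (stepwise imidazole in 0.1 M potassium phosphate, pH 8.0), then gel filtration in 0.1 M potassium phosphate, pH 7.5. Protein quantified by Bio-Rad assay. Kinetic assay at pH 7. Test compound tested up to the highest concentration that absorbance and precipitation allowed. IC50 determined per earlier method, with Ki calculated from IC50.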

[3] = target: T3, DfrB4 (Escherichia coli, UniProt Q8VNN1); assay: DfrB4 inhibition, kinetic assay; type: biochemical
T3 sequence (Q8VNN1 1-78): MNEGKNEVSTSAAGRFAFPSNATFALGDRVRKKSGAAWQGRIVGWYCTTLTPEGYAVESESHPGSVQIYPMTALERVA

[4] = Solubility limit in assay medium; type: physicochemical; conditions: 10% DMSO, aqueous with cosolvent or surfactant or cyclodextrin
[5] = target: apo-DfrB1; conditions: read-out: Kd1; binding on the apo-DfrB1; cited from earlier work
[6] = target: T1, DfrB1; conditions: DfrB1 substrate KM; cited from earlier work
[7] = test system: E. coli expressing DfrB4; conditions: highest TMP concentration dissolved in the medium, 600 μg/mL; cited from earlier work

SMILES	Ki [1] [µM]	IC50 [1] [µM]	IC50 [2] [µM]	Ki [3] [µM]	also measured
O=C(O)c1ccc(OCCCCCCOc2ccc(C(=O)O)cc2)cc1 [Compound 12]		> 500			
O=C(O)c1ccc(OCCCCCCCCCCCCOc2ccc(C(=O)O)cc2)cc1 [Compound 15]		> 250			
O=C(O)Cc1ccc(OCCCCCCOc2ccc(CC(=O)O)cc2)cc1 [Compound 16]		> 500			inhibition of DfrB1 (in words) [1]: No inhibition was observed
O=C(O)CCc1ccc(OCCCCOc2ccc(CCC(=O)O)cc2)cc1 [Compound 17]		> 200			inhibition of DfrB1 (in words) [1]: No inhibition was observed
Nc1nc(=O)c2c([nH]1)NCC(CNc1ccc(C(=O)N[C@@H](CCC(=O)O)C(=O)O)cc1)=N2 [DHF, dihydrofolate]					Kd [5]: 120 µM
NC(=O)C1=CN([C@@H]2O[C@H](COP(=O)(O)OP(=O)(O)OC[C@H]3O[C@@H](n4cnc5c(N)ncnc54)[C@H](OP(=O)(O)O)[C@@H]3O)[C@@H](O)[C@H]2O)C=CC1 [NADPH]					Km [6]: 1.6 ± 0.02 µM; Kd [5]: 2.5 µM; Km ([3]; DfrB4 substrate KM): 2.8 ± 0.6 µM
COc1cc(Cc2cnc(N)nc2N)cc(OC)c1OC [TMP, Trimethoprim, reference compound]	600			550	TMP resistance conferred by DfrB4 expression [7]: complete resistance

Now from value to compound, other results behind:

Ki [1] [µM]	IC50 [1] [µM]	IC50 [2] [µM]	Ki [3] [µM]	SMILES	also measured
3.5 ± 1.7	110 ± 10	> 500	3.9 ± 0.9	O=C(O)c1ccc2[nH]c(-c3ccc(OCCC(O)COc4ccc(-c5nc6cc(C(=O)O)ccc6[nH]5)cc4)cc3)nc2c1 (stereo not shown) [Compound 3]	inhibition of hDfr (in words) [2]: no inhibition
2.8 ± 0.8	90 ± 20	> 400		O=C(O)c1ccc2[nH]c(-c3ccc(OC/C=C/COc4ccc(-c5nc6cc(C(=O)O)ccc6[nH]5)cc4)cc3)nc2c1 [Compound 10]	inhibition of hDfr (in words) [2]: did not inhibit
6.1		> 100		O=C(O)c1ccc2[nH]c(-c3ccc(OCc4ccc(COc5ccc(-c6nc7cc(C(=O)O)ccc7[nH]6)cc5)cc4)cc3)nc2c1 [Compound 11]	inhibition of hDfr (in words) [2]: did not inhibit; solubility [4]: ≤ 100 µM
	> 200			O=C(O)c1ccc2cc(-c3ccc(OCCCCCCCCOc4ccc(-c5ccc6cc(C(=O)O)ccc6c5)cc4)cc3)ccc2c1 [Compound 18]	inhibition of DfrB1 (in words) [1]: abolished inhibition
12 ± 3	400 ± 100	> 500		O=C(O)c1ccc2[nH]c(-c3cccc(OCC(O)COc4cccc(-c5nc6cc(C(=O)O)ccc6[nH]5)c4)c3)nc2c1 [Compound 19]	fold change of DfrB1 Ki relative to 1 [1]: 3 fold
2.6 ± 0.7	80 ± 20	> 400	3.7 ± 0.7	O=C(O)c1ccc2nc(-c3ccc(OCCC(O)COc4ccc(-c5nc6ccc(C(=O)O)cc6[nH]5)cc4Br)c(Br)c3)[nH]c2c1 (stereo not shown) [Compound 20b]	
1.7 ± 0.6	60 ± 20	> 400		O=C(O)c1ccc2nc(-c3ccc(OCCCOc4ccc(-c5nc6ccc(C(=O)O)cc6[nH]5)cc4Br)c(Br)c3)[nH]c2c1 [Compound 21]	
1.1 ± 0.3			1.9 ± 0.5	O=C(O)c1ccc2nc(-c3ccc(OCC(COc4ccc(-c5nc6ccc(C(=O)O)cc6[nH]5)cc4)(COc4ccc(-c5nc6ccc(C(=O)O)cc6[nH]5)cc4)COc4ccc(-c5nc6ccc(C(=O)O)cc6[nH]5)cc4)cc3)[nH]c2c1 [Compound 31]	fold lower DfrB1 Ki than the best inhibitors [1]: 2- to 12 fold; Hill coefficient [1]: 1.1 ± 0.4
7.4 ± 2.7			11 ± 1.3	O=C(O)c1ccc2[nH]c(-c3ccc(OCc4ccccc4COc4ccc(-c5nc6cc(C(=O)O)ccc6[nH]5)cc4)cc3)nc2c1 [Compound 33]	Hill coefficient [1]: 1.1 ± 0.1; fold change of DfrB1 Ki relative to 1 [1]: 2 fold; mode of inhibition (Dixon plot) ([1]; varying NADPH, saturating DHF, with respect to NADPH binding): competitive; inhibition of hDfr (in words) [2]: no inhibition
